Measurements taken from the RNAGym collection of RNA variant scans (doi:10.1126/science.aae0568).
Fewer inactive variants are shown than the library holds.

B1: tRNA (parent)
chain: GUUCCGUUGGCGUAAUGGUAACGCGUCUCCCUCCUAAGGAGAAGACUGCGGGUUCGAGUCCCGUACGGAACG

Variants of: B1
Experiment: yeast fitness relative to wild type (ratio to wild type); higher = fitter; tRNA-Arg(CCU), competitive growth, 37 C, YPD
In short: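 Variants of the tRNA-Arg(CCU) gene, chemically synthesised with a 3% per-site mutation rate at 69 sites, were placed at the native genomic locus in Saccharomyces cerevisiae. The pooled strains were competed in YPD at 37°C for 24 hours in six parallel replicates. Gene amplicons from the start population and from each end population were read by 100-nucleotide paired-end sequencing. Darwinian fitness relative to wild type came from changes in genotype frequencies; genotypes needed ≥ 100 starting reads, and estimates < 0.5 were set to 0.5.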

Variant | yeast fitness
GUUCCGUUGGCGUAGUGGUAACGCGUCUCCCUCCUAAGAAGAAGACUGCGGGUUCGAGUCCCGUACGGAACG [A15G G39A] | 0.959
GUUCCGUUGGCGUAGUCGUAACGCGUCUCCCUACUAAGGAGAAGAAUGCGGAUUCGAGUCCCGUACGGAACG [A15G G17C C33A C46A G52A] | ≤ 0.5
GUUCCGUUGGCGUAGUGAUAACGCGUCUCCCUCCUAAGGAGAAGACUGUGGGUUCGAGUCCCGUACGGAACG [A15G G18A C49U] | 0.669
GUUCCGUUGGCGUAGUGGUAACCCGUCUCCCUCCUAAGGAGAAGGCUGCGGAUUCGAGUCCCAUACGGAACG [A15G G23C A45G G52A G63A] | ≤ 0.5
GUUCCGUUGGCGUAGUGAUAACGCGUCUCCCUCCUAAGGAGAAGACUGCGGGUUCGACUCCCGUACGGUACG [A15G G18A G58C A69U] | ≤ 0.5
GUUCCGUUGGCGUAGUGGUAACUGGUCUCCCUCCUAAGGAGAAGGCUGCGGGUUCGAGUCCCGUACGGAACG [A15G G23U C24G A45G] | 0.554
GUUCCGUUGGCGUAGUGGUAACGCGUCUCCCUCCUAACGAGAAGACUGCGGGUUCGAGUCCCGUAUGGAACG [A15G G38C C66U] | ≤ 0.5
GUUCCGUUGGCGUAGUGGUAACGCAUCUCCCUCCUAAGGAGAAGACUGCGGGUUCGAGUUCCGUACGCAACG [A15G G25A C60U G68C] | 0.561
GUUCCGUUGGCGUAGUGGUAACACAUCUCCCUCCUAAAGAGAAGACUGCGGGUUCGAGUCCCGUACGGAUCG [A15G G23A G25A G38A A70U] | ≤ 0.5
GUUCCGUUGGCGUAGUGGUAACGCGUCUCCCUCCUAACGAGAAGACUGCGGGUUCGAGUCCCGUACGGAACG [A15G G38C] | 0.669
GUUCCGUUGGCGUAGUGGUAACGCGUCUCCCUCCUAAAGAGAAGACUGCGGGUUCGAGUCCCGUACGGAACG [A15G G38A] | 0.866
GUUCCGUUGGCGUAGUGAUAACGCGUCUCCCUCCUAACGAGAAGACUGCGGGUUCGAGUCCCGUACGGAACG [A15G G18A G38C] | ≤ 0.5
GUUCCGUUGGCGUAGUGAUAACGCGUCUCCCUCCUAAGGAGAAGCCUGCGGGUUCGAGUCCCGUACGGAACG [A15G G18A A45C] | 0.57
GUUCCGUUGGCGUAGUGGUAACGCAUCUCCCUCCUAAAGAGAAGACUGCGGGUUCGAGUCCCGUACGGAACG [A15G G25A G38A] | ≤ 0.5
GUUCCGUUGGCGUAGUGGUAACGCAUCUCCCUCCUAAGGAGAAGACUGCGGGUUCGAGUCUCGUACGGAUCG [A15G G25A C61U A70U] | ≤ 0.5
GUUCCGUUGGCGUAGUGGUAACGCGUCUCCCUCCUAAGAAGAAGACUGCGGGUUCGAGUCCGGUACGGAACG [A15G G39A C62G] | 0.568
GUUCCGUUGGCGUAGUGGUAACACGUCUCCCUCCUAAGGAGAAGACUGCAGGUUCGCGUCCCGUUCGGAACG [A15G G23A G50A A57C A65U] | 0.6
GUUCCGUUGGCGUAGUGGUAACACAUCUCCCUCCUAAAGAGAAGACUGCGGGUUCGAGUCCCGUACGGAACG [A15G G23A G25A G38A] | 0.746
GUUCCGUUGGCGUAGUGGUAACGCAUUUCCCUCCUAAGGAGAAGACUGUGGGUUCGAGUCCCGUACGGAACG [A15G G25A C27U C49U] | 0.714

Variant | yeast fitness
GUUCCGUUGGCGUAGUCGUAACGCGUCUCCCUCUUAAGGAGAAGACUGCGGGUUCGAGUACCGUACGGAACG [A15G G17C C34U C60A] | ≤ 0.5
GUUCCGUUGGCGUAGUGGUAACACGUCUCCCUCCUAAGGAGAAGACUGCGGGUUCGAGUCCCGUACGGAACG [A15G G23A] | 0.931
GUUCCGUUGGCGUAGUGGUAACGCCUCUCCCUCCUAAGGAGAAGACUCCGGGUUCGAGUCCCGUACGGAACG [A15G G25C G48C] | 0.576
GUUCCGUUGGCGUAGUGGUAACGCAUCUCCCUCCUAAGGAGAAGACUGCGGGUUCGAGUCUCGUACGGAACG [A15G G25A C61U] | 0.558
GUUCCGUUGGCGUAGUGGUAACGCGUCUCCCUCCUAAAGGGAAGACUGCGGGUUCGAGUCCCGUACGGUACG [A15G G38A A40G A69U] | ≤ 0.5
GUUCCGUUGGCGUAGUGGUAACGCGUCUCCCUCCUAAGAAGAAGACUGCGGGUUCGAGUCCCGUACGGACCG [A15G G39A A70C] | 0.742
GUUCCGUUGGCGUAGUGGUAACGCCUCUCCCUCCUAAGGAGAAGACUACGGGUUCAAGUCCCGUACGGAACG [A15G G25C G48A G56A] | 0.79
GUUCCGUUGGCGUAGUCGUAACACAUCUCCCUCCUAAGGAGAAGACUGCGGGUUCGAGUCCCGUAUGGAACG [A15G G17C G23A G25A C66U] | ≤ 0.5
GUUCCGUUGGCGUAGUGGUAACGCCUCUCCUUCCUAAGGAGAAGACUGCGGGUUCGAGUCCCGUACGGAUCG [A15G G25C C31U A70U] | ≤ 0.5
GUUCCGUUGGCGUAGUGGUAACGCGUCUCCCUCCUAACGAGAAGACUGCGGGUUCGAGUCCCGAACGACACG [A15G G38C U64A G68A A69C] | ≤ 0.5
GUUCCGUUGGCGUAGUGGUAACGCAUCUCACUCCUAAGGAGAAGACUGCGGAUUCGAGUCCCGUACGGAACG [A15G G25A C30A G52A] | 0.563
GUUCCGUUGGCGUAGUGGUAACGCGUCUCCCUCCUAAGAAGAAGACUGUGGGUUCGAGUCCCGUACGGAACG [A15G G39A C49U] | 0.679
GUUCCGUUGGCGUAGUGGUAACGCAUCUCCCUCCUAAGGAGAAGACUGUGGGUUCGAGUCCCGUUCGGAACG [A15G G25A C49U A65U] | 0.58
GUUCCGUUGGCGUAGUAGUAACGCGUCUCCCUCCUAAGGAGAAGAUUGCGGGUUCGAGUCCCGUACGGAACG [A15G G17A C46U] | 0.738
GUUCCGUUGGCGUAGUGGUAACGCGUCUCCCUCCUAAGAAGAAGACUGCGGGUUCGAGUCCCGUACGGUACG [A15G G39A A69U] | 0.774
GUUCCGUUGGCGUAGUGGUAACGCGUCUCCCUCCUAACGAGAAGACUGCGGGUUCGAGUGCCGUACGGAACG [A15G G38C C60G] | ≤ 0.5
GUUCCGUUGGCGUAGUGGUAACGCCUCUCCCUCCUAAGGAGAAGACUGCGGGUUCGAGUCCCGUACAGAGCG [A15G G25C G67A A70G] | ≤ 0.5
GUUCCGUUGGCGUAGUAGUAACGCGCCUCCCUCCUAAGGAGAAGACUGCGGGUUCGAGUCUCGUACAGAACG [A15G G17A U26C C61U G67A] | ≤ 0.5
GUUCCGUUGGCGUAGUGGUAACCCGUCUCCCUCCUAAGGAGAAGGCUGCGGAUUCGAGUCCCGUACGGAACG [A15G G23C A45G G52A] | 0.65
